From ChEMBL document CHEMBL1152965, “Synthesis and in vitro antiplasmodial evaluation of 4-anilino-2-trichloromethylquinazolines” (Bioorg Med Chem, 2009)

What was measured:
Plasmodium falciparum = assay: Antimalarial activity as reduced parasitaemia after 48 hrs against chloroquine, pyrimethamine and proguanil-resistant Plasmodium falciparum W2 infected in type A+ human erythrocytes by flow cytometry; format: functional, organism-based; conditions: W2, 48 h
K562 = assay: Cytotoxicity against human K562 cells after 72 hrs by flow cytometry; format: cell-based; conditions: K562, 72 h
How it was run: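 Chemosensitive K562 subline, late log phase, in phenol-red-free RPMI with 10% serum. Compound range added in duplicate (DMSO <0.5%). After 72 h at 37 °C, 6% CO₂, cells stained with propidium iodide and live cells in a 100 µL sample counted by flow cytometry. IC50 from non-linear regression of dose-response curves, mean of three independent experiments.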

HepG2 = assay: Cytotoxicity against human HepG2 cells after 72 hrs by MTT assay; format: cell-based; conditions: HepG2, 72 h
How it was run: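 HepG2 cells plated in RPMI with 10% FBS and grown 24 h, then exposed to a range of compound concentrations for 72 h at 37 °C, 6% CO₂. MTT (5 mg/mL stock) added for 2 h, formazan dissolved in DMSO and read at 570 nm against 630 nm. Viability expressed as percent of untreated control. CC50 taken from the dose-response curve.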

[1] = Selectivity index, ratio of IC50 for human K562 cells to IC50 for chloroquine, pyrimethamine and proguanil-resistant Plasmodium falciparum W2; format: toxicity, cell-based; conditions: K562 cells (cytotoxicity) versus Plasmodium falciparum W2, read-out: Ratio IC50
How it was run: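 SI = K562 IC50 / W2 IC50. Live cells counted by flow cytometry after propidium iodide stain. IC50 by non-linear regression, mean of three independent experiments.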

[2] = Selectivity index, ratio IC50 for human HepG2 cells to IC50 for chloroquine, pyrimethamine and proguanil-resistant Plasmodium falciparum W2; format: functional
How it was run: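 SI = HepG2 IC50 / W2 IC50. MTT 2 h, formazan dissolved in DMSO, absorbance 570 nm (ref 630 nm). Viability as % of untreated control, IC50 from dose-response curve.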

Toxoplasma gondii = assay: Antitoxoplasmic activity against Toxoplasma gondii tachyzoites infected in HFF assessed as beta-galactosidase activity after 96 hrs by colorimetric microtiter assay; format: functional, organism-based
How it was run: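 Tachyzoites of the PRU-β-Gal strain. 10⁴ HFF cells per well grown to confluence in phenol-red-free RPMI with 10% FCS. Monolayers infected with 2.10³ parasites per well for 3 h, then compounds in DMSO (final <0.5%) added in triplicate. Incubated 96 h at 37 °C, 6% CO₂. CPRG added at 500 µM final for a further 24 h. Read at 570/630 nm, blanked on uninfected wells. IC50 from three independent experiments.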

Leishmania donovani = assay: Antileishmanial activity against Leishmania donovani HOM/IN/01/2001 promastigotes after 72 hrs by flow cytometry; format: functional, organism-based; conditions: HOM/IN/01/2001, 72 h
How it was run: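 GFP-transfected promastigotes, log phase, in M199 with 10% FCS and 500 µg/mL G418, seeded at 10⁵ parasites/mL. Compounds in DMSO (final <0.5% v/v) added in duplicate over a concentration range. Incubated 72 h at 27 °C.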

[3] = tested on: Salmonella enterica subsp. enterica; assay: Mutagenic activity in Salmonella Typhimurium TA97a assessed as number of spontaneous and drug-induced revertants after 48 hrs in absence of 4% S9 mixture by Ames test; format: toxicity, organism-based; conditions: salmonella enterica subsp. enterica serovar typhimurium
How it was run: (§1)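 Liquid-incubation Ames variant. Tester strains grown overnight in nutrient broth. 5×10^-3 M DMSO solution of compound added to 0.1 mL culture, with or without 4% S9 mix, 1 h at 37 °C with shaking. Top agar added and mixture plated on Vogel-Bonner agar. After 48 h at 37 °C in the dark, revertants per plate counted with a laser colony counter.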

[4] = tested on: Salmonella enterica subsp. enterica; assay: Mutagenic activity in Salmonella Typhimurium TA97a assessed as number of spontaneous and drug-induced revertants after 48 hrs in presence of 4% S9 mixture by Ames test; format: toxicity, organism-based; conditions: salmonella enterica subsp. enterica serovar typhimurium; how it was run: as §1
[5] = tested on: Salmonella enterica subsp. enterica; assay: Mutagenic activity in Salmonella Typhimurium TA98 assessed as number of spontaneous and drug-induced revertants after 48 hrs in absence of 4% S9 mixture by Ames test; format: toxicity, organism-based; conditions: salmonella enterica subsp. enterica serovar typhimurium; how it was run: as §1
[6] = tested on: Salmonella enterica subsp. enterica; assay: Mutagenic activity in Salmonella Typhimurium TA98 assessed as number of spontaneous and drug-induced revertants after 48 hrs in presence of 4% S9 mixture by Ames test; format: toxicity, organism-based; conditions: salmonella enterica subsp. enterica serovar typhimurium; how it was run: as §1
[7] = tested on: Salmonella enterica subsp. enterica; assay: Mutagenic activity in Salmonella Typhimurium TA100 assessed as number of spontaneous and drug-induced revertants after 48 hrs in presence of 4% S9 mixture by Ames test; format: toxicity, organism-based; conditions: salmonella enterica subsp. enterica serovar typhimurium; how it was run: as §1
[8] = tested on: Salmonella enterica subsp. enterica; assay: Mutagenic activity in Salmonella Typhimurium TA102 assessed as number of spontaneous and drug-induced revertants after 48 hrs in absence of 4% S9 mixture by Ames test; format: toxicity, organism-based; conditions: salmonella enterica subsp. enterica serovar typhimurium; how it was run: as §1
[9] = tested on: Salmonella enterica subsp. enterica; assay: Mutagenic activity in Salmonella Typhimurium TA102 assessed as number of spontaneous and drug-induced revertants after 48 hrs in presence of 4% S9 mixture by Ames test; format: toxicity, organism-based; conditions: salmonella enterica subsp. enterica serovar typhimurium; how it was run: as §1

SMILES | IC50 (Plasmodium falciparum) [µM] | IC50 (K562) [µM] | IC50 (HepG2) [µM] | selectivity ratio [1] | Ratio IC50 [2] | IC50 (Toxoplasma gondii) [µM] | IC50 (Leishmania donovani) [µM] | Activity [3] | Activity [4] | Activity [5] | Activity [6] | Activity [7] | Activity [8] | Activity [9]
Clc1cccc(Nc2nc(C(Cl)(Cl)Cl)nc3ccccc23)c1 | 1.7 | > 50 | > 100 | > 29.4 | >58.8 | > 50 | > 50 | Not Active | Not Active | Not Active | Not Active | Not Active | Not Active | Not Active
ClC(Cl)(Cl)c1nc(Nc2cccc(Br)c2)c2ccccc2n1 | 2.2 | > 50 | > 100 | > 22.7 | >45.5 | > 50 | > 50 | Not Active | Not Active | Not Active | Not Active | Not Active | Not Active | Not Active
